The record followed here is ChEMBL document CHEMBL1130195, “6-Chloro-5-methyl-1-[[2-[(2-methyl-3-pyridyl)oxy]-5-pyridyl]carbamoyl]- indoline (SB-242084): the first selective and brain penetrant 5-HT2C receptor antagonist” (J Med Chem, 1997).

Experiment [1] has as its target 5-hydroxytryptamine receptor 2A (Homo sapiens, UniProt P28223). The experiment in a line: Displacement of [3H]ketanserin from 5-hydroxytryptamine 2A receptor expressed in HEK 293 cells. The experiment is classed as cell-based, HEK293. The method, boiled down: (§1)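 Human cloned receptors expressed in HEK 293 cells. Radioligands: [3H]5-HT for 5-HT2B, [3H]ketanserin for 5-HT2A, [3H]mesulergine for 5-HT2C. Each value is the mean of at least two determinations, each within 0.2 log unit of the mean.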
For orientation: Displacement assays read how much labelled ligand stays bound in the presence of the test substance.

Experiment [2] concerns the target 5-hydroxytryptamine receptor 2B (Homo sapiens, UniProt P41595). The experiment in a line: Displacement of [3H]5-HT from 5-hydroxytryptamine 2B receptor expressed in HEK 293 cells. The experiment is classed as cell-based, HEK293. The method, boiled down:
as §1

The target in a further experiment is Cytochrome P450 2C9 (Homo sapiens, UniProt P11712). The experiment in a line: Inhibition of heterologously expressed human Cytochrome P450 2C9 at 100 uM. The experiment is classed as ADME.
Another experiment has as its target T1, Cytochrome P450 1A2 (Homo sapiens, UniProt P05177).
T1 sequence (P05177 whole entry): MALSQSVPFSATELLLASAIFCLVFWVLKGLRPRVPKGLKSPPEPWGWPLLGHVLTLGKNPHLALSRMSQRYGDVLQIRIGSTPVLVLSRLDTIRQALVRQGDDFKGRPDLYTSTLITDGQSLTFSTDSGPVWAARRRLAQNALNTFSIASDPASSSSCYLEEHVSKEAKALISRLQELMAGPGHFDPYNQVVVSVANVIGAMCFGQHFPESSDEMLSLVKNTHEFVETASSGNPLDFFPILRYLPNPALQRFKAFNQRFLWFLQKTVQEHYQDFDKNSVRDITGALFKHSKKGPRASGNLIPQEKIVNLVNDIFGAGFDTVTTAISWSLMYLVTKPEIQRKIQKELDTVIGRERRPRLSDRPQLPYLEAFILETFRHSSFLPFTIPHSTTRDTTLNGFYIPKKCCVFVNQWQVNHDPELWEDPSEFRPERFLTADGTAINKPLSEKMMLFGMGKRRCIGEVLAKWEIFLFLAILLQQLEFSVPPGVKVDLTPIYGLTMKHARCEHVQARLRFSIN
As to the kind of experiment: Inhibition of heterologously expressed human Cytochrome P450 1A2 at 500 uM. The experiment is classed as ADME.

In another experiment the target is Cytochrome P450 2D6 (Homo sapiens, UniProt P10635). The experiment in a line: Inhibition of heterologously expressed human Cytochrome P450 2D6 at 10 uM. Format: ADME.
Another experiment relates to Rattus norvegicus. The experiment in a line: Mean dose required to reverse m-chlorophenyl-piperazine (mCPP) induced hypolocomotion (7 mg/kg ip administered 30 min pretest). The conditions noted are these: 0.5 h, read-out: ID50 (the source's name). The experiment is classed as functional. In short, it runs like this: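 Test compound given orally. Hypolocomotion was induced by mCPP, 7 mg/kg ip, 30 min pretest. The ID50 is the dose reversing hypolocomotion by 50%, reported as mean with confidence limits.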

The target of experiment [3] is Cytochrome P450 2C19 (Homo sapiens) (UniProt P33261). The experiment in a line: Inhibition of heterologously expressed human Cytochrome P450 2C19 at 100 uM.
The target of experiment [4] is T2, 5-hydroxytryptamine receptor 2C (Homo sapiens, UniProt P28335).
T2 sequence (P28335 whole entry): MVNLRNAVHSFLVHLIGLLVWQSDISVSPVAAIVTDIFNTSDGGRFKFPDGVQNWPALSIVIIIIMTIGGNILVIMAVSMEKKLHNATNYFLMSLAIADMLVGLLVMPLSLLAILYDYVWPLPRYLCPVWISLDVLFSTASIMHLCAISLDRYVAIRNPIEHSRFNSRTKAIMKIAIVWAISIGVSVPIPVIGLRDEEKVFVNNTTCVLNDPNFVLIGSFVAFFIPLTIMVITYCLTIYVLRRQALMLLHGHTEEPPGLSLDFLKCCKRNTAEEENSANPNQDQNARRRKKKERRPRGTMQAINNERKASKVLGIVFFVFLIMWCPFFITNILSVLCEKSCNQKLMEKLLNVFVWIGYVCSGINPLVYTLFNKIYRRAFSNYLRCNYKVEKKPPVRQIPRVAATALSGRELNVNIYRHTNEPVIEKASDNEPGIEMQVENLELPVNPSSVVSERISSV
The experiment in a line: Displacement of [3H]mesulergine from 5-hydroxytryptamine 2C receptor expressed in HEK 293 cells. The experiment is classed as cell-based, HEK293. The method, boiled down:
as §1

The target in experiment [5] is T3, Cytochrome P450 3A4 (Homo sapiens, UniProt P08684). The experiment in a line: Inhibition of heterologously expressed human Cytochrome P450 3A at 1 uM.
The target in experiment [6] is Serotonin 2 receptors; 5-HT2a & 5-HT2c (Homo sapiens) (UniProt P28223+P28335). As to the kind of experiment: Selectivity for 5-HT2C over 5-HT2A receptor. Format: protein assay.
The target in experiment [7] is T3, Cytochrome P450 3A4. The experiment in a line: Inhibition of heterologously expressed human Cytochrome P450 3A at 1 uM. Format: ADME.
In experiment [8] the target is Cytochrome P450 2C19 (Homo sapiens) (UniProt P33261). The experiment in a line: Inhibition of heterologously expressed human Cytochrome P450 2C19 at 100 uM. This is another data set of the same source.

SMILES strings stand for the structures.

Cytochrome P450 2D6, sequence (P10635 whole entry): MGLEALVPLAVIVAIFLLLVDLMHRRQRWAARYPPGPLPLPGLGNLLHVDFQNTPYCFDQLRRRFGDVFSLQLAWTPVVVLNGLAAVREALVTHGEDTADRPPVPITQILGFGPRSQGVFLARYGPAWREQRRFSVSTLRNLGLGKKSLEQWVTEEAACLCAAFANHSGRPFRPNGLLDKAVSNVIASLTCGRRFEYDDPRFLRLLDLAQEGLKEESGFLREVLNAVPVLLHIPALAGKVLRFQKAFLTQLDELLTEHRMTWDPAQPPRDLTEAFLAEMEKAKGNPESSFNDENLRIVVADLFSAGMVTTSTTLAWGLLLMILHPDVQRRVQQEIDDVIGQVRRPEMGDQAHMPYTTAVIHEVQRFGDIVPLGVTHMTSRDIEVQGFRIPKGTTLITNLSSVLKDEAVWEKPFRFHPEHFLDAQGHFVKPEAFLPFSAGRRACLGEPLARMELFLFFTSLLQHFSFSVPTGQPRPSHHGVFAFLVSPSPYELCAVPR
Cytochrome P450 2C9, sequence (P11712 whole entry): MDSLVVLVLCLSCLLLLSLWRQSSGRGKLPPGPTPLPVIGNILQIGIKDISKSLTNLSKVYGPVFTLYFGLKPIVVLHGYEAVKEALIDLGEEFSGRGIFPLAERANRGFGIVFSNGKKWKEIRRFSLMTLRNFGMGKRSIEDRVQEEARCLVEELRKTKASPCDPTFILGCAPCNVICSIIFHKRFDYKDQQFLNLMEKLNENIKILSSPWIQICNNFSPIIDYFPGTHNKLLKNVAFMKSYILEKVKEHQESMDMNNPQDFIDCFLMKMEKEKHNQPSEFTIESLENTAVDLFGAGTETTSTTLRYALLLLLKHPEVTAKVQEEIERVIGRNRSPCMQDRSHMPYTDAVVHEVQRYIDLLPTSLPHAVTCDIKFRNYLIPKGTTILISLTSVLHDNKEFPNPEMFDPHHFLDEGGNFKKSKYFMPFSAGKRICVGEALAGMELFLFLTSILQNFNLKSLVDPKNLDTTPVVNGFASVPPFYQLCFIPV
5-hydroxytryptamine receptor 2B, sequence (P41595 whole entry): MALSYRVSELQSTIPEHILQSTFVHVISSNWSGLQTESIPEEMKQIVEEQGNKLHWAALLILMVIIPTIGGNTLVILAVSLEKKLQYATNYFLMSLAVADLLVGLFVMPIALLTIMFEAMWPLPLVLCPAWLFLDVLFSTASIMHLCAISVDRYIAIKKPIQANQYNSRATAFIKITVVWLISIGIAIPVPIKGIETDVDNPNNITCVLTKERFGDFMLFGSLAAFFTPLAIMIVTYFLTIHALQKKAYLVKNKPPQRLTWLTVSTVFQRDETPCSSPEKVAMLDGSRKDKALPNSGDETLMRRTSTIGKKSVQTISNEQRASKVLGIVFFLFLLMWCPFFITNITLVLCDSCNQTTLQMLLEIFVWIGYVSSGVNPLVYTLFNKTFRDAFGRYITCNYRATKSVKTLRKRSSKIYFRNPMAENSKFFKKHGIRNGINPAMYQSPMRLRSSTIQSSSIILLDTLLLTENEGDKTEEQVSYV
5-hydroxytryptamine receptor 2A, sequence (P28223 whole entry): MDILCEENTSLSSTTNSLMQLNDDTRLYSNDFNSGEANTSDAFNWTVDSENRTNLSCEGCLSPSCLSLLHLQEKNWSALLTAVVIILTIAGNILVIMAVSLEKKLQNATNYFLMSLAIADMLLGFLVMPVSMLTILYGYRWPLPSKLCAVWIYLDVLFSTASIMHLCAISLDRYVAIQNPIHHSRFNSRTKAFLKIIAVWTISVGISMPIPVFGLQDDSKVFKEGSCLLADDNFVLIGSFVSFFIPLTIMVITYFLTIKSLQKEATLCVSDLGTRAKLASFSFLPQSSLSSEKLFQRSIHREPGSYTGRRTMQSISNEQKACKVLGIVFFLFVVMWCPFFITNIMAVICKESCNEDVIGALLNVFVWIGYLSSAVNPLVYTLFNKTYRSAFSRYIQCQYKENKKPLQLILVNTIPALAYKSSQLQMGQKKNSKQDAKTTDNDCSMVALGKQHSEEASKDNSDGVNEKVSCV
Serotonin 2 receptors; 5-HT2a & 5-HT2c (Homo sapiens), sequence (P28223 whole entry, looked up, one chain of several): as the sequence (P28223 whole entry) above
Cytochrome P450 2C19 (Homo sapiens), sequence (P33261 whole entry, looked up): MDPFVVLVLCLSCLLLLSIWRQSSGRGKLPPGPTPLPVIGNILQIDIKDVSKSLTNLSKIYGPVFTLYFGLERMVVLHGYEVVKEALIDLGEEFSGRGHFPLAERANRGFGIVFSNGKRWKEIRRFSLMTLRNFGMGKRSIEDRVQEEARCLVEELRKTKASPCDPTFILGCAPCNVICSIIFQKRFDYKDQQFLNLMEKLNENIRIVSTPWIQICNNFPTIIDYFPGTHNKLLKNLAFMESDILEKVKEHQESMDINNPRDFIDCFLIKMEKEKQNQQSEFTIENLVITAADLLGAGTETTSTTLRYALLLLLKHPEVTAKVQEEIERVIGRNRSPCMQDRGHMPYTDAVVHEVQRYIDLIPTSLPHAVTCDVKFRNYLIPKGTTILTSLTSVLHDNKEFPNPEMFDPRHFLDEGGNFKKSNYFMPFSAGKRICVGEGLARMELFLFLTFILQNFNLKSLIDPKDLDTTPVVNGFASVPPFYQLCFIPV
T3 sequence (P08684 whole entry): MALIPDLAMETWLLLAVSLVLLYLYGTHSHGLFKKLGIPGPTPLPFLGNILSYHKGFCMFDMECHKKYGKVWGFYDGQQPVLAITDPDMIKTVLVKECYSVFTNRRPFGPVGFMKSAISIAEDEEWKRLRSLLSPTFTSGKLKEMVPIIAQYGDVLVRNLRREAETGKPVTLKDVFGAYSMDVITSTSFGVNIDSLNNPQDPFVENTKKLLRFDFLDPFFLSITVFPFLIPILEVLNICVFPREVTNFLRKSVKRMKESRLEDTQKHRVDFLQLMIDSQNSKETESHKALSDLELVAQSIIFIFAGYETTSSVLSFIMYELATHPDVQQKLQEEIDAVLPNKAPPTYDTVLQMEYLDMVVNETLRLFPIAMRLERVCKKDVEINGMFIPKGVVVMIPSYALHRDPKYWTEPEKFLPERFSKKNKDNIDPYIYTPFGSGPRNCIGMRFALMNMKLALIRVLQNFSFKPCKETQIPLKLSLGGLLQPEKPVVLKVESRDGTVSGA

By Ki is commonly meant a measure of affinity in units of concentration, obtained from inhibition or displacement. In general, IC50 refers to the midpoint of a concentration-inhibition curve. Higher therefore signals weaker potency. For the compound `Cn1ccc2cc3c(cc21)CCN3C(=O)Nc1cccnc1`, the inhibition constant Ki in [1] is 2000 nM; in experiment [2], 25.1 nM. In addition, the IC50 on Cytochrome P450 2C9 is greater than 100000 nM; against Cytochrome P450 1A2 it was 50 nM; at Cytochrome P450 2D6, 30000 nM; in [3], greater than 100000 nM. Further, in the experiment with Rattus norvegicus, the ED50 worked out at 5.5 mg/kg.

For `CSc1cc2c(cc1C(F)(F)F)N(C(=O)Nc1cccnc1)CC2`, the Ki in experiment [1] was 398 nM; in [4], 2.51 nM; in experiment [2], 12.6 nM. In addition, the IC50 on Cytochrome P450 2C9 was greater than 100000 nM; against Cytochrome P450 1A2, 13 nM; at Cytochrome P450 2D6, 110 nM; against Cytochrome P450 3A4 [5], greater than 100000 nM. The ED50 with Rattus norvegicus turned out to be 1.5 mg/kg.

With `Cc1cc2c(cc1Cl)N(C(=O)Nc1cccnc1)CC2`, the Ki in experiment [1] is 158 nM; in [4], 6.31 nM. Moreover, in the experiment with Rattus norvegicus, the ED50 was determined as 0.6 mg/kg. Moreover, the Selectivity ratio in experiment [6] was 30.

As for `CSc1cc2c(cc1Cl)N(C(=O)Nc1cccnc1)CC2`, the Ki in experiment [1] is 2510 nM; in experiment [4], 6.31 nM. The ED50 with Rattus norvegicus is 10 mg/kg. Besides, in experiment [6], the Selectivity ratio was 420.

On to `Cc1cc2c(cc1Cl)N(C(=O)Nc1ccc(Oc3cccnc3C)nc1)CC2` [SB-242084], for which the results for the Ki in [1], in [4] and in [2] were 158 nM, 1 nM and 100 nM, respectively. The IC50 (on Cytochrome P450 2C9; against Cytochrome P450 1A2; at Cytochrome P450 2D6; against Cytochrome P450 3A4 [7]; in [8]) was greater than 100000 nM throughout. Also, in the experiment with Rattus norvegicus, the ED50 came out at 2 mg/kg. Also, the Selectivity ratio in [6] was 160.
